Results taken from publication PMC5831399 (Cell chemical biology, 2017).

Assays:
Format in all cases: cell-based
L858R EGFR = L858R EGFR (Homo sapiens, UniProt P00533, L858R); assay: L858R EGFR degradation, immunoblot in H3255 cells; conditions: 24 hours
Summary of the method: (§1)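 Cells cultured in RPMI-1640 with 10% FBS and 1% penicillin-streptomycin at 37°C, 5% CO2. They were treated for 24 hours with increasing concentrations of a gefitinib-based PROTAC. Cells were lysed in Tris pH 7.5/NP-40/deoxycholate buffer with phosphatase and protease inhibitors, then cleared at 16,000 × g. Protein was normalised by BCA, resolved by 8% SDS-PAGE, blotted to nitrocellulose, detected by ECL and quantified by densitometry.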

exon 19 del EGFR = exon 19 del EGFR (Homo sapiens, UniProt P00533, DEL746-750); assay: Exon 19 deletion EGFR degradation, immunoblot in HCC827 cells; conditions: 24 hours
Summary of the method: as §1

EGFR = EGFR (Homo sapiens, UniProt P00533); assay: EGFR degradation, immunoblot of treated cells; conditions: Figure S2, cell line not given

COc1cc2ncnc(Nc3ccc(F)c(Cl)c3)c2cc1OCCCCCOCCOCCC(=O)N[C@H](C(=O)N1C[C@H](O)C[C@H]1C(=O)NCc1ccc(-c2scnc2C)cc1)C(C)(C)C [Compound 3]
degradation of L858R EGFR (L858R EGFR): enabled the degradation | degradation of exon-19 deletion EGFR (exon 19 del EGFR): enabled the degradation | WT EGFR degradation (EGFR): sparing the WT EGFR
